Data set [1] can be described thus: Activity at Kir6.2 channel in Landrace pig bladder detrusor assessed as relaxation of electrically stimulated contraction. More on the design: species or system Sus scrofa.
For data set [2], the species on record is Sus scrofa. Description: Inhibition of unstable spontaneous bladder contractions in Landrace/Yorkshire pig bladder instability model. The format is functional, organism-based.
Data set [3] deals with Sus scrofa. The data set can be described thus: Reduction of blood pressure in pig at 0.3 mg/kg, iv. In kind it is functional. On the set-up: scale not given: the % may be the effect or the level left. The gist of the method: (§1)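 Conscious obstructed, telemetered pigs held in restraint cage with 20 gauge venous catheters in both ears for dosing and blood sampling; mean arterial pressure recorded, averaged over post-dose period as percent change from baseline.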

In the next data set the test system is Portal vein. Description: Effect on rat portal vein. In kind it is functional, tissue-based.
Data set [4] has as its system Sus scrofa. The data set can be described thus: Reduction of blood pressure in pig at 1 mg/kg, iv. The format is functional. On the set-up: scale not given: the % may be the effect or the level left. The gist of the method:
as §1

For data set [5], the system named is Sus scrofa. Description: Reduction of unstable spontaneous bladder contractions in Landrace/Yorkshire pig bladder instability model at 1 mg/kg, iv. In kind it is functional. More on the design: scale not given: the % may be the effect or the level left.
For data set [6], the system named is Sus scrofa. The data set can be described thus: Reduction of unstable spontaneous bladder contractions in Landrace/Yorkshire pig bladder instability model at 0.3 mg/kg, iv. More on the design: scale not given: the % may be the effect or the level left. In kind it is functional.
Data set [7] in a line: Half life in dog at 100 nmol/kg, iv. In kind it is ADME, organism-based, Canis lupus familiaris. The conditions noted are these: in vivo.
Data set [8] can be described thus: Half life in dog at 100 nmol/kg, po. In kind it is ADME, organism-based, Canis lupus familiaris. The note with it: in vivo.
Data set [9] is described as follows: Tmax in dog at 100 nmol/kg, po. In kind it is ADME, organism-based, Canis lupus familiaris. The conditions noted are these: in vivo.
Data set [10] is described as follows: Plasma clearance in dog at 100 nmol/kg, iv. The format is ADME, organism-based, Canis lupus familiaris.
Data set [11] in a line: Oral bioavailability in dog at 100 nmol/kg, po. In kind it is ADME, organism-based, Canis lupus familiaris. The note with it: in vivo.
Data set [12] can be described thus: Half life in dog at 10 nmol/kg, iv. The format is ADME, organism-based, Canis lupus familiaris. The conditions noted are these: in vivo.
Data set [13] can be described thus: Oral bioavailability in dog at 10 nmol/kg, po. The conditions noted are these: in vivo. The format is ADME, organism-based, Canis lupus familiaris.
The nature of data set [14]: Half life in dog at 10 nmol/kg, po. In kind it is ADME, organism-based, Canis lupus familiaris. The note with it: in vivo.
Data set [15] is described as follows: Tmax in dog at 10 nmol/kg, po. The note with it: in vivo. The format is ADME, organism-based, Canis lupus familiaris.
A short description of data set [16]: Plasma clearance in dog at 10 nmol/kg, iv. In kind it is ADME, organism-based, Canis lupus familiaris.

Structures are written as SMILES.

Consider 23 compounds from ChEMBL document CHEMBL1138291, “Structure-activity studies of novel cyanoguanidine ATP-sensitive potassium channel openers for the treatment of overactive bladder” (J Med Chem, 2007).

With `CC(Cl)(Cl)C(NC(=O)c1cc(Cl)cc(Cl)c1)N/C(=N/C#N)Nc1ccc(C(F)(F)F)nc1` (stereo unspecified), in data set [1], the “Log EC50” value is on record as -5.7.
Still for that read-out and setting: for `CC(Cl)(Cl)C(NC(=O)c1cc(Cl)cc(Cl)c1)N/C(=N/C#N)Nc1ccc(Cl)nc1` (stereo unspecified) the value was -5.44.
In the case of `CC(Cl)(Cl)C(NC(=O)c1cccc(F)c1)N/C(=N/C#N)Nc1ccc(C(F)(F)F)nc1` (stereo unspecified), in data set [1], the “Log EC50” value is -5.71.
Take `CC(Cl)(Cl)C(NC(=O)c1cccs1)N/C(=N/C#N)Nc1ccc(C(F)(F)F)nc1` (stereo unspecified): the “Log EC50” value in data set [1] is -5.44.
Consider `Cc1cccc(C(=O)NC(N/C(=N/C#N)Nc2ccc(C(F)(F)F)nc2)C(C)(Cl)Cl)c1` (stereo unspecified), for which the “Log EC50” value in [1] is recorded as -5.94.
Still for that read-out and setting: the same measure for `CC(Cl)(Cl)C(NC(=O)c1ccc(Cl)cc1)N/C(=N/C#N)Nc1ccccc1F` (stereo unspecified): -5.98; for `CC(Cl)(Cl)C(NC(=O)c1ccc(Cl)cc1)N/C(=N/C#N)Nc1cncc(Br)c1` (stereo unspecified): -6.23.
Turning to `Cc1cccc(C(=O)NC(N/C(=N/C#N)Nc2ccc(Cl)nc2)C(C)(Cl)Cl)c1` (stereo unspecified), in data set [1], the “Log EC50” value is -5.42.
Usually EC50 stands for the concentration that produces a half-maximal response. Take `CC(Cl)(Cl)C(NC(=O)c1ccc(Cl)cc1)N/C(=N/C#N)Nc1ccc(Cl)nc1` (stereo unspecified): the Activity entry in the data set filed under Sus scrofa [2] was “Dose-dependent effect”; in the data set on Sus scrofa [3] it was 1.4%; with Sus scrofa [4], 36%; in the data set with Sus scrofa [5] it was 90.7%; in the data set with Sus scrofa [6], 19.7%. This compound had an EC50 in the data set on Portal vein of 813 nM.
In the case of `CC(Cl)(Cl)C(NC(=O)c1cccc(F)c1)N/C(=N/C#N)Nc1ccc(Cl)nc1` (stereo unspecified), the “Log EC50” value in [1] is on record as -5.68.
What is called half-life is the time in which the quantity being followed falls by half. The Tmax is the time from dosing to the highest level. As usually defined, the clearance is a measure of how efficiently the substance is removed, as volume per time. One may read the bioavailability as the share of a dose that reaches the circulation, judged against a reference dose that is usually intravenous. As for `CC(Cl)(Cl)C(NC(=O)c1cc(F)cc(F)c1)N/C(=N/C#N)Nc1ccc(C(F)(F)F)nc1` (stereo unspecified), the half-life is 5.5 h in data set [7] and 6.9 h in [8]. Also, the Tmax in [9] was 0.7 h. Also, in data set [10], the clearance is 1 mL/min/kg. Further, the “Log EC50” value in [1] was -5.54. The compound further returned a bioavailability in data set [11] of 100%.
For the compound `CC(Cl)(Cl)C(NC(=O)c1ccc(F)cc1)N/C(=N/C#N)Nc1ccc(C(F)(F)F)nc1` (stereo unspecified), the “Log EC50” value in [1] is recorded as -6.02.
With `CC(Cl)(Cl)C(NC(=O)c1cccc(Cl)c1)N/C(=N/C#N)Nc1ccc(C(F)(F)F)nc1` (stereo unspecified), in data set [1], the “Log EC50” value is on record as -5.28.
In the case of `CC(Cl)(Cl)C(NC(=O)c1cccc(Cl)c1)N/C(=N/C#N)Nc1ccc(Cl)nc1` (stereo unspecified), in data set [1], the “Log EC50” value is listed as -5.35.
The same measure, in the same setting: the same measure for `COc1ncccc1N/C(=N\C#N)NC(NC(=O)c1ccc(Cl)cc1)C(C)(Cl)Cl` (stereo unspecified): -6.6; for `Cc1ccc(C(=O)NC(N/C(=N/C#N)Nc2ccc(C(F)(F)F)nc2)C(C)(Cl)Cl)cc1` (stereo unspecified): -5.15; for `CC(Cl)(Cl)C(NC(=O)c1ccc(Cl)cc1)N/C(=N/C#N)Nc1cccnc1Cl` (stereo unspecified): -6.16.
With `CC(Cl)(Cl)C(NC(=O)c1ccc(C(F)(F)F)cc1)N/C(=N/C#N)Nc1ccc(C(F)(F)F)nc1` (stereo unspecified), in data set [1], the “Log EC50” value is reported as -5.65.
For `CC(O)(C(=O)Nc1ccc(C(=O)c2ccccc2)cc1)C(F)(F)F` (single isomer, unassigned) [ZD-6169], the half-life in data set [12] was 1.9 h; in [14], 1.6 h. The bioavailability in data set [13] is 43%. Also, the time to peak (Tmax) in data set [15] is 0.4 h. Besides, in data set [16], the clearance is 11.2 mL/min/kg.
On to `CC(Cl)(Cl)C(NC(=O)c1ccc(Cl)cc1)NC(=NC#N)Nc1ccc(Cl)nc1` (stereo unspecified), for which the half-life is 9.9 h in [7] and 15 h in [8]. In addition, in data set [9], the Tmax is 0.4 h. For the same compound, in data set [10], the clearance is 2.17 mL/min/kg. In data set [11], this compound returned a bioavailability of 100%.
As for `CC(Cl)(Cl)C(NC(=O)c1ccc(Cl)cc1)N/C(=N/C#N)Nc1ccc(F)nc1` (stereo unspecified), the “Log EC50” value in [1] is reported as -5.87.
With `CC(Cl)(Cl)C(NC(=O)c1ccc(Cl)cc1)N/C(=N/C#N)Nc1ccc(C(F)(F)F)nc1` (stereo unspecified), in [1], the “Log EC50” value is -5.78.
As to `CC(Cl)(Cl)[C@@H](NC(=O)c1ccc(Cl)cc1)N/C(=N/C#N)Nc1cccnc1`, in data set [1], the “Log EC50” value is reported as -5.26.
